Results reported in ChEMBL document CHEMBL1141647, “Novel ofloxacin derivatives: synthesis, antimycobacterial and toxicological evaluation” (Bioorg Med Chem Lett, 2008).
In brackets after ≈: the same amount, converted by molar mass.

Legend:
[1] = system: Mycolicibacterium smegmatis; assay: Antimycobacterial activity against Mycobacterium smegmatis ATCC 14468 by agar dilution method; type: functional
Procedure, shortened: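 MC² (M. smegmatis) growth inhibition; MIC99 taken as the lowest concentration giving complete inhibition of bacterial growth, in µM.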

Vero = assay: Cytotoxicity against african green monkey Vero cells after 72 hrs by MTT assay; type: cell-based; conditions: Chlorocebus sabaeus
Procedure, shortened: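 Vero cells exposed for 72 h; tested up to 62.5 µg/mL. Viability was read as cellular conversion of MTT to formazan, and IC50 was reported in µM.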

[2] = system: Mycobacterium tuberculosis; assay: Antimycobacterial activity against Mycobacterium tuberculosis H37Rv by agar dilution method; type: functional
Procedure, shortened: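 MIC99 was taken as the lowest concentration giving complete inhibition of bacterial growth.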

Mus musculus [3] = assay: Phototoxic effect in mouse assessed as ear thickness at 140 mg/kg administered before UV light exposure relative to control; type: ADME, organism-based; set-up: dose 140 mg/kg; conditions: in vivo
Procedure, shortened: (§1)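 Mice dosed at 140 mg/kg and exposed to UV immediately after dosing. Irradiation ended at 4 h. Ear thickness (mm) was measured at 0 (pre-dose), 4, 24, 48, 72 and 96 h, left and right ears averaged, mean ± SEM. Comparison was against vehicle controls (0.5% aqueous sodium carboxymethylcellulose, 10 mL/kg) and against the 0 h reading.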

Mus musculus [4] = assay: Phototoxic effect in UV light irradiated mouse assessed as ear thickness at 140 mg/kg, after 72 hrs relative to control; type: ADME, organism-based; set-up: dose 140 mg/kg; conditions: in vivo; procedure, shortened: as §1
Mus musculus [5] = assay: Phototoxic effect in UV light irradiated mouse assessed as ear thickness at 140 mg/kg, after 24 hrs relative to control; type: ADME, organism-based; set-up: dose 140 mg/kg; conditions: in vivo; procedure, shortened: as §1
Mus musculus [6] = assay: Phototoxic effect in UV light irradiated mouse assessed as ear thickness at 140 mg/kg, after 48 hrs relative to control; type: ADME, organism-based; set-up: dose 140 mg/kg; conditions: in vivo; procedure, shortened: as §1
Mus musculus [7] = assay: Phototoxic effect in UV light irradiated mouse assessed as ear thickness at 140 mg/kg, after 96 hrs relative to control; type: ADME, organism-based; set-up: dose 140 mg/kg; conditions: in vivo; procedure, shortened: as §1
Mus musculus [8] = assay: Phototoxic effect in UV light irradiated mouse assessed as ear thickness at 140 mg/kg, after 4 hrs relative to control; type: ADME, organism-based; set-up: dose 140 mg/kg; conditions: in vivo; procedure, shortened: as §1
DNA gyrase subunit A = DNA gyrase subunit A (Mycolicibacterium smegmatis, UniProt Q59556); assay: Inhibition of Mycobacterium smegmatis DNA gyrase
Chain of DNA gyrase subunit A (Q59556 whole entry): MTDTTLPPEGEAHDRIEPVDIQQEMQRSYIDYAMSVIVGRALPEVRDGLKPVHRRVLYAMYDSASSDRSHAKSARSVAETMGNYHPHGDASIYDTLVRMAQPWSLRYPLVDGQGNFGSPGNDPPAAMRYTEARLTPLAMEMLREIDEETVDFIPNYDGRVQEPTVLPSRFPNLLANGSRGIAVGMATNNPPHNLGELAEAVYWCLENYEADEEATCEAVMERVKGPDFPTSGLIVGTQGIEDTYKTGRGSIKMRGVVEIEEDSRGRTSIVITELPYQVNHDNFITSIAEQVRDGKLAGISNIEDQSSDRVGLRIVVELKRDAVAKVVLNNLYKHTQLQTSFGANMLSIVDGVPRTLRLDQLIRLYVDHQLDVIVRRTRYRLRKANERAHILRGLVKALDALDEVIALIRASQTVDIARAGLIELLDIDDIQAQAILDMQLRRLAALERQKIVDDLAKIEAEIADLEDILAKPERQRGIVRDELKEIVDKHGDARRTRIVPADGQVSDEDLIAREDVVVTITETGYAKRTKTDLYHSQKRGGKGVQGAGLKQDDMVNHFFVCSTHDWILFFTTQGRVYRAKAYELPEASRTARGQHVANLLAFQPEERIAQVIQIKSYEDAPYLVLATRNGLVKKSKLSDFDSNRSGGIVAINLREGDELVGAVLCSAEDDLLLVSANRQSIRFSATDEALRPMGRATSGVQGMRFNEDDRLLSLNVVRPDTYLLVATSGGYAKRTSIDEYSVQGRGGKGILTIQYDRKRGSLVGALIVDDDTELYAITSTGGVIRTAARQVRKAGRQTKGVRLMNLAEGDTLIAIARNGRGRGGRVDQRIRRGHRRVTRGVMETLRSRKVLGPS
Procedure, shortened: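 Inhibition of DNA supercoiling by M. smegmatis (MC²) gyrase, run under standard assay conditions. Varying compound amounts were tested against a fixed amount of enzyme, and IC50 was derived from that series. Relaxed circular DNA served as marker, 5% DMSO as solvent control, and moxifloxacin at 5 µg/mL as positive control.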

Mus musculus [9] = assay: Phototoxic effect in UV light irradiated mouse assessed as number of mouse bearing erythema at 140 mg/kg, after 96 hrs relative to control; type: ADME, organism-based; set-up: dose 140 mg/kg; conditions: in vivo
Procedure, shortened: (§2)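 Mice received 140 mg/kg and were UV-irradiated immediately after dosing, irradiation ending at 4 h. Both ears were scored for erythema at 0, 4, 24, 48, 72 and 96 h, counted as the number of mice with erythema. Vehicle control was 0.5% aqueous sodium carboxymethylcellulose at 10 mL/kg.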

Mus musculus [10] = assay: Phototoxic effect in mouse assessed as number of mouse bearing erythema at 140 mg/kg administered before UV light exposure relative to control; type: ADME, organism-based; set-up: dose 140 mg/kg; conditions: in vivo; procedure, shortened: as §2
Mus musculus [11] = assay: Phototoxic effect in UV light irradiated mouse assessed as number of mouse bearing erythema at 140 mg/kg, after 48 hrs relative to control; type: ADME, organism-based; set-up: dose 140 mg/kg; conditions: in vivo; procedure, shortened: as §2
Mus musculus [12] = assay: Phototoxic effect in UV light irradiated mouse assessed as number of mouse bearing erythema at 140 mg/kg, after 4 hrs relative to control; type: ADME, organism-based; set-up: dose 140 mg/kg; conditions: in vivo; procedure, shortened: as §2
Mus musculus [13] = assay: Phototoxic effect in UV light irradiated mouse assessed as number of mouse bearing erythema at 140 mg/kg, after 72 hrs relative to control; type: ADME, organism-based; set-up: dose 140 mg/kg; conditions: in vivo; procedure, shortened: as §2
Mus musculus [14] = assay: Phototoxic effect in UV light irradiated mouse assessed as number of mouse bearing erythema at 140 mg/kg, after 24 hrs relative to control; type: ADME, organism-based; set-up: dose 140 mg/kg; conditions: in vivo; procedure, shortened: as §2

CC1COc2c(N3CCc4ccccc4C3C(=O)NC(C)(C)C)c(F)cc3c(=O)c(C(=O)O)cn1c23 (stereo not given)
MIC99 [1]: 50.7 µM (≈ 25 µg/mL)
IC50 (Vero): 127 µM
MIC99 [2]: 3.16 µM (≈ 1.56 µg/mL)

CC1COc2c(N3CCN(C)CC3)c(F)cc3c(=O)c(C(=O)O)cn1c23.Cl (stereo not given)
Activity (Mus musculus [3]): 0.29 mm
Activity (Mus musculus [4]): 0.35 mm
Activity (Mus musculus [5]): 0.29 mm
Activity (Mus musculus [6]): 0.3 mm
Activity (Mus musculus [7]): 0.35 mm
Activity (Mus musculus [8]): 0.32 mm

CC1COc2c(N3CCc4ccccc4C3C(=O)NC(C)(C)C)c(F)c([N+](=O)[O-])c3c(=O)c(C(=O)O)cn1c23 (stereo not given)
IC50 (DNA gyrase subunit A): 92.8 µM
MIC99 [1]: 2.89 µM (≈ 1.56 µg/mL)
IC50 (Vero): 116 µM
MIC99 [2]: 1.45 µM (≈ 0.781 µg/mL)

CC1COc2c(N3CCN(C)C(c4ccccc4)C3)c(F)cc3c(=O)c(C(=O)O)cn1c23 (stereo not given)
MIC99 [1]: 114 µM (≈ 50 µg/mL)
MIC99 [2]: 14.3 µM (≈ 6.25 µg/mL)

CC1COc2c(N3CCC4(CC3)OCCO4)c(F)c(N)c3c(=O)c(C(=O)O)cn1c23 (stereo not given)
MIC99 [1]: 11.2 µM (≈ 4.68 µg/mL)
IC50 (Vero): > 149 µM
MIC99 [2]: 3.72 µM (≈ 1.56 µg/mL)

CC1CN(c2c(F)cc3c(=O)c(C(=O)O)cn4c3c2OCC4C)CC(C)O1 (stereo not given)
IC50 (DNA gyrase subunit A): > 133 µM
MIC99 [1]: 4.14 µM (≈ 1.56 µg/mL)
IC50 (Vero): > 166 µM
MIC99 [2]: 4.14 µM (≈ 1.56 µg/mL)

CC1COc2c(N3CCn4cc(C(=O)O)nc4C3)c(F)c(N)c3c(=O)c(C(=O)O)cn1c23 (stereo not given)
MIC99 [1]: 5.28 µM (≈ 2.34 µg/mL)
IC50 (Vero): > 141 µM
MIC99 [2]: 0.88 µM (≈ 0.39 µg/mL)

CC1COc2c(N3CCN(C(=O)c4ccco4)CC3)c(F)c([N+](=O)[O-])c3c(=O)c(C(=O)O)cn1c23 (stereo not given)
MIC99 [1]: 3.21 µM (≈ 1.56 µg/mL)
IC50 (Vero): 64.2 µM
MIC99 [2]: 0.8 µM (≈ 0.389 µg/mL)

CC1COc2c(N3CCN(Cc4ccc5c(c4)OCO5)CC3)c(F)cc3c(=O)c(C(=O)O)cn1c23 (stereo not given)
MIC99 [1]: 26 µM (≈ 12.5 µg/mL)
MIC99 [2]: 6.5 µM (≈ 3.13 µg/mL)

CC1COc2c(N3CCSCC3)c(F)c([N+](=O)[O-])c3c(=O)c(C(=O)O)cn1c23 (stereo not given)
Activity (Mus musculus [9]): Non-toxic
IC50 (DNA gyrase subunit A): 122 µM
Activity (Mus musculus [3]): 0.25 mm
Activity (Mus musculus [4]): 0.28 mm
Activity (Mus musculus [5]): 0.29 mm
Activity (Mus musculus [6]): 0.29 mm
MIC99 [1]: 1.91 µM (≈ 0.782 µg/mL)
Activity (Mus musculus [10]): Non-toxic
Activity (Mus musculus [11]): Non-toxic
Activity (Mus musculus [7]): 0.28 mm
IC50 (Vero): 153 µM
Activity (Mus musculus [12]): Non-toxic
Activity (Mus musculus [8]): 0.28 mm
Activity (Mus musculus [13]): Non-toxic
MIC99 [2]: 1.91 µM (≈ 0.782 µg/mL)
Activity (Mus musculus [14]): Non-toxic

CC1COc2c(N3CCSCC3)c(F)cc3c(=O)c(C(=O)O)cn1c23 (stereo not given)
IC50 (DNA gyrase subunit A): 110 µM
MIC99 [1]: 4.28 µM (≈ 1.56 µg/mL)
IC50 (Vero): > 172 µM
MIC99 [2]: 2.14 µM (≈ 0.78 µg/mL)

CC1COc2c(N3CCN(C(c4ccccc4)c4ccc(Cl)cc4)CC3)c(F)cc3c(=O)c(C(=O)O)cn1c23 (stereo not given)
MIC99 [1]: 45.6 µM (≈ 25 µg/mL)
MIC99 [2]: 5.71 µM (≈ 3.13 µg/mL)

CC1COc2c(N3CCN(Cc4ccc5c(c4)OCO5)CC3)c(F)c([N+](=O)[O-])c3c(=O)c(C(=O)O)cn1c23 (stereo not given)
MIC99 [1]: 1.48 µM (≈ 0.779 µg/mL)
IC50 (Vero): 119 µM
MIC99 [2]: 2.96 µM (≈ 1.56 µg/mL)

CC1COc2c(N3CCN(C(=O)C4COc5ccccc5O4)CC3)c(F)c([N+](=O)[O-])c3c(=O)c(C(=O)O)cn1c23 (stereo not given)
MIC99 [1]: 11.3 µM (≈ 6.25 µg/mL)
IC50 (Vero): 113 µM
MIC99 [2]: 2.81 µM (≈ 1.56 µg/mL)

CCn1cc(C(=O)O)c(=O)c2cc(F)c(N3CCNC(C)C3)c(F)c21 (stereo not given) [LOMEFLOXACIN]
Activity (Mus musculus [9]): Toxic
Activity (Mus musculus [3]): 0.31 mm
Activity (Mus musculus [4]): 0.64 mm
Activity (Mus musculus [5]): 0.48 mm
Activity (Mus musculus [6]): 0.53 mm
Activity (Mus musculus [10]): Non-toxic
Activity (Mus musculus [11]): Toxic
Activity (Mus musculus [7]): 0.6 mm
Activity (Mus musculus [12]): Toxic
Activity (Mus musculus [8]): 0.4 mm
Activity (Mus musculus [13]): Toxic
Activity (Mus musculus [14]): Toxic

CC1COc2c(N3CCC(n4c(=O)[nH]c5cc(Cl)ccc54)CC3)c(F)cc3c(=O)c(C(=O)O)cn1c23 (stereo not given)
MIC99 [1]: 48.7 µM (≈ 25 µg/mL)
IC50 (Vero): > 122 µM
MIC99 [2]: 1.52 µM (≈ 0.78 µg/mL)

CC1COc2c(N3CCC(O)(c4ccc(Cl)cc4)CC3)c(F)cc3c(=O)c(C(=O)O)cn1c23 (stereo not given)
MIC99 [1]: 26.4 µM (≈ 12.5 µg/mL)
MIC99 [2]: 6.62 µM (≈ 3.13 µg/mL)
